From ChEMBL document CHEMBL1143420, “Distribution of suramin, an antitrypanosomal drug, across the blood-brain and blood-cerebrospinal fluid interfaces in wild-type and P-glycoprotein transporter-deficient mice” (Antimicrob Agents Chemother, 2007) come the findings set out here.

Series [1] in a line: Biodistribution in perfused wild type FVB Mdr1a/Mdr1b positive mouse choroid plexus assessed as tritiated drug level after 2.5 mins relative to control. Conditions: in vivo. The series is classed as ADME, organism-based. The essentials:
(§1)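 Mice were perfused with artificial plasma for 4 min, then decapitated. The IVth ventricle choroid plexus was excised and preincubated 10 min in artificial CSF at 37°C. […] BALB/c tissue also received 150 µM phenylarsine oxide in 0.05% DMSO, or 0.05% DMSO alone.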

The nature of series [2]: Biodistribution in FVB Mdr1a/Mdr1b deficient mouse frontal cortex assessed as tritiated drug level at 150 uM perfusion after 30 mins by capillary depletion assay. Conditions: in vivo, other, 0.5 h. The series is classed as ADME, organism-based. The essentials:
(§2)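 The method compared multiple-time CNS uptake in Mdr1a/Mdr1b+/+ and –/– FVB male mice (about 25 g; genotype confirmed by PCR). […] Regional dpm/g was expressed relative to plasma (RTissue%). 3-4 mice per point. Genotypes were compared by Student's t test.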

A short description of series [3]: Biodistribution in wild type FVB Mdr1a/Mdr1b positive mouse pineal gland assessed as tritiated drug level at 150 uM perfusion after 30 mins by capillary depletion assay. It is filed as ADME, organism-based. Particulars: in vivo, other, 0.5 h. The gist of the method: as §2
Series [4] concerns Hypothalamus. The experiment in a line: Biodistribution in wild type FVB Mdr1a/Mdr1b positive mouse hypothalamus assessed as tritiated drug level at 150 uM perfusion after 30 mins by capillary depletion assay. The series is classed as ADME, organism-based. Conditions: in vivo, other, 0.5 h. The gist of the method:
as §2

Series [5] in a line: Biodistribution in perfused wild type FVB Mdr1a/Mdr1b positive mouse choroid plexus assessed as tritiated drug level after 30 mins relative to control. It is filed as ADME, organism-based. Particulars: in vivo, 0.5 h. The gist of the method: as §1
Series [6] has as its system Thalamus. Description: Biodistribution in BALB/c mouse thalamus assessed as tritiated drug level at 150 uM perfusion after 10 mins by capillary depletion assay in presence of phenylarsine ocide. It is filed as ADME, organism-based. Particulars: in vivo, other. The essentials: (§3)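 BALB/c mice were perfused in situ via the heart at 5 ml/min. A 10-min preperfusion used either 150 µM phenylarsine oxide in 0.05% DMSO (final) or a 0.05% DMSO control. […] Brain regions were sampled and counted by liquid scintillation. Results are RTissue% as mean ± SEM.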

The species named for a further series is Mus musculus. The experiment in a line: Drug uptake in BALB/c mouse assessed as tritiated drug level at 5 ml/min perfusion after 10 min relative to [14C]sucrose. Particulars: in vivo, other. It is filed as ADME, organism-based.
Series [7] in a line: Biodistribution in wild type FVB Mdr1a/Mdr1b positive mouse pituitary gland assessed as tritiated drug level at 150 uM perfusion after 30 mins by capillary depletion assay. It is filed as ADME, organism-based. Conditions: in vivo, other, 0.5 h. The gist of the method: as §2
Series [8] in a line: Biodistribution in perfused BALB/c mouse choroid plexus assessed as tritiated drug level after 2.5 mins in presence of phenylarsine oxide relative to control. It is filed as ADME, organism-based. Conditions: in vivo. The essentials: as §1
A short description of series [9]: Biodistribution in wild type FVB Mdr1a/Mdr1b positive mouse brain 4th ventricle choroid plexus assessed as tritiated drug level at 150 uM perfusion after 30 mins by capillary depletion assay. The series is classed as ADME, organism-based. Particulars: in vivo, other, 0.5 h. The essentials:
as §2

Series [10] deals with Thalamus. Description: Biodistribution in FVB Mdr1a/Mdr1b deficient mouse thalamus assessed as tritiated drug level at 150 uM perfusion after 30 mins by capillary depletion assay. Conditions: in vivo, other, 0.5 h. The series is classed as ADME, organism-based. The gist of the method: as §2
Series [11] can be described thus: Biodistribution in FVB Mdr1a/Mdr1b deficient mouse caudate putamen assessed as tritiated drug level at 150 uM perfusion after 30 mins by capillary depletion assay. It is filed as ADME, organism-based. Particulars: in vivo, other, 0.5 h. The essentials:
as §2

The test system of the next series is Cerebellum. Description: Biodistribution in FVB Mdr1a/Mdr1b deficient mouse cerebellum assessed as tritiated drug level at 150 uM perfusion after 30 mins by capillary depletion assay. It is filed as ADME, organism-based. Particulars: in vivo, other, 0.5 h. The essentials:
as §2

Series [12] in a line: Biodistribution in perfused FVB Mdr1a/Mdr1b deficient mouse choroid plexus assessed as tritiated drug level after 30 mins relative to control. The series is classed as ADME, organism-based. Conditions: in vivo, 0.5 h. The essentials:
as §1

The subject of series [13] is Hypothalamus. Description: Biodistribution in FVB Mdr1a/Mdr1b deficient mouse hypothalamus assessed as tritiated drug level at 150 uM perfusion after 30 mins by capillary depletion assay. The series is classed as ADME, organism-based. Particulars: in vivo, other, 0.5 h. The essentials:
as §2

Series [14] in a line: Biodistribution in perfused FVB Mdr1a/Mdr1b deficient mouse choroid plexus assessed as tritiated drug level after 2.5 mins relative to control. It is filed as ADME, organism-based. Conditions: in vivo. The essentials:
as §1

The nature of series [15]: Biodistribution in wild type FVB Mdr1a/Mdr1b positive mouse caudate putamen assessed as tritiated drug level at 150 uM perfusion after 30 mins by capillary depletion assay. It is filed as ADME, organism-based. Particulars: in vivo, other, 0.5 h. The gist of the method:
as §2

Series [16] is described as follows: Biodistribution in perfused BALB/c mouse choroid plexus assessed as tritiated drug level after 2.5 mins in presence of DMSO relative to control. Conditions: in vivo. It is filed as ADME, organism-based. The essentials: as §1
Series [17] is described as follows: Biodistribution in perfused FVB Mdr1a/Mdr1b deficient mouse choroid plexus assessed as drug accumulation after 30 mins. Conditions: in vivo, 0.5 h. The series is classed as ADME, organism-based. The gist of the method: as §1
The nature of series [18]: Protein binding in mouse plasma assessed as tritiated drug level. It is filed as ADME, cell-free. Conditions: read-out: PPB (converted). The essentials: (§4)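 [3H]suramin (0.14 µCi) was dissolved in 0.7 ml of warmed artificial plasma, mouse plasma, or reconstituted human plasma. Binding was measured by centrifugal ultrafiltration. Mouse plasma came from heparinized cardiac blood of male FVB mice, spun at 5,400 x g for 10 min. Human plasma was lyophilized citrated plasma. Protein retention by the filter was checked by the Lowry method.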

Series [19] is described as follows: Biodistribution in BALB/c mouse pineal gland assessed as tritiated drug level at 5 ml/min perfusion after 30 min. The series is classed as ADME, organism-based. Conditions: in vivo, other, 0.5 h. The gist of the method:
(§5)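 BALB/c mice were anesthetized (medetomidine 2 mg/kg, ketamine 150 mg/kg), heparinized, and perfused via the left ventricle at 5 ml/min with oxygenated artificial plasma (Krebs-Henseleit base, 1 g/liter BSA, 37°C). […] Tissue dpm/g was expressed as % of plasma dpm/ml (RTissue%). 3-4 mice per point.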

Series [20] is described as follows: Biodistribution in BALB/c mouse 4th ventricle choroid plexus assessed as tritiated drug level at 5 ml/min perfusion after 30 min. The series is classed as ADME, organism-based. Conditions: in vivo, other, 0.5 h. The gist of the method:
as §5

Series [21] in a line: Biodistribution in wild type FVB Mdr1a/Mdr1b positive mouse choroid plexus assessed as tritiated drug level at 150 uM perfusion after 30 mins by capillary depletion assay. The series is classed as ADME, organism-based. Particulars: in vivo, other, 0.5 h. The gist of the method:
as §2

Series [22] is described as follows: Protein binding in human plasma assessed as tritiated drug level. Particulars: read-out: PPB (converted). It is filed as ADME, cell-free. The essentials:
as §4

Series [23] in a line: Biodistribution in perfused wild type FVB Mdr1a/Mdr1b positive mouse choroid plexus assessed as drug accumulation after 30 mins. The series is classed as ADME, organism-based. Conditions: in vivo, 0.5 h. The gist of the method:
as §1

A short description of series [24]: Biodistribution in perfused BALB/c mouse choroid plexus assessed as drug accumulation after 2.5 mins in presence of DMSO. The series is classed as ADME, organism-based. Particulars: in vivo. The essentials:
as §1

A short description of series [25]: Biodistribution in BALB/c mouse choroid plexus assessed as tritiated drug level at 150 uM perfusion after 10 mins by capillary depletion assay in presence of DMSO. It is filed as ADME, organism-based. Conditions: in vivo, other. The essentials:
as §3

The nature of series [26]: Biodistribution in perfused FVB Mdr1a/Mdr1b deficient mouse choroid plexus assessed as drug accumulation after 2.5 mins. The series is classed as ADME, organism-based. Particulars: in vivo. The gist of the method:
as §1

Series [27] in a line: Biodistribution in perfused wild type FVB Mdr1a/Mdr1b positive mouse choroid plexus assessed as drug accumulation after 2.5 mins. The series is classed as ADME, organism-based. Conditions: in vivo. The essentials: as §1
The nature of series [28]: Biodistribution in perfused BALB/c mouse choroid plexus assessed as drug accumulation after 2.5 mins in presence of phenylarsine oxide. Particulars: in vivo. It is filed as ADME, organism-based. The essentials:
as §1

The nature of series [29]: Biodistribution in FVB Mdr1a/Mdr1b deficient mouse pituitary gland assessed as tritiated drug level at 150 uM perfusion after 30 mins by capillary depletion assay. Particulars: in vivo, other, 0.5 h. It is filed as ADME, organism-based. The gist of the method:
as §2

The nature of series [30]: Protein binding in artificial plasma assessed as tritiated drug level. Particulars: read-out: PPB (converted). It is filed as ADME, cell-free. The gist of the method:
as §4

Series [31] in a line: Biodistribution in FVB Mdr1a/Mdr1b deficient mouse choroid plexus assessed as tritiated drug level at 150 uM perfusion after 30 mins by capillary depletion assay. The series is classed as ADME, organism-based. Particulars: in vivo, other, 0.5 h. The essentials: as §2
The nature of series [32]: Biodistribution in BALB/c mouse pituitary gland assessed as tritiated drug level at 5 ml/min perfusion after 30 min. It is filed as ADME, organism-based. Conditions: in vivo, other, 0.5 h. The essentials: as §5
The nature of series [33]: Partition coefficient of the compound. Particulars: octanol/water.
A short description of series [34]: Biodistribution in FVB Mdr1a/Mdr1b deficient mouse pineal gland assessed as tritiated drug level at 150 uM perfusion after 30 mins by capillary depletion assay. It is filed as ADME, organism-based. Particulars: in vivo, other, 0.5 h. The gist of the method:
as §2

As to `OC[C@H]1O[C@@](CO)(O[C@H]2O[C@H](CO)[C@@H](O)[C@H](O)[C@H]2O)[C@@H](O)[C@@H]1O` [SUCROSE], the Drug uptake turned out to be 0.9% in [1]; 2.5% in [2]; 54.4% in series [3]; 2.2% in the series on Hypothalamus [4]; 2.1% in [5]; 1.56% in the series listed under Mus musculus. Moreover, the Drug uptake worked out at 80.4% in series [7]; 1.6% in series [8]; 83.2% in series [9]; 3.4% in the series on Thalamus [10]; 2.5% in series [11]; 2.5% with Cerebellum. For the same molecule, the Drug uptake came out at 2.6% in series [12]; 5.8% with Hypothalamus [13]; 1.8% in [14]; 1.1% in series [15]; 0.7% in [16]. Also, in the series on Thalamus [6], the Activity is 2.2%.
Consider `Cc1ccc(C(=O)Nc2ccc(S(=O)(=O)O)c3cc(S(=O)(=O)O)cc(S(=O)(=O)O)c23)cc1NC(=O)c1cccc(NC(=O)Nc2cccc(C(=O)Nc3cc(C(=O)Nc4ccc(S(=O)(=O)O)c5cc(S(=O)(=O)O)cc(S(=O)(=O)O)c45)ccc3C)c2)c1` [SURAMIN], for which the Drug uptake amounted to 9.5% in series [1]; 263% in series [3]; 26.6% in [17]; 27.2% in [5]; 388% in [19]; 163% in series [20]. Further, the Drug uptake in series [7] came to 46%; in series [8], 13%; in series [21], 100%; in [23] it was 25.3%; in [24], 6.7%; in series [25], 99.4%. In addition, the Drug uptake in [26] was determined as 10.9%; in series [27], 8.6%; in series [28] it was 11.4%; in series [12] it was 29.3%; in series [29] it was 57%; in [31], 97%. For the same molecule, the Drug uptake in [32] came out at 39%; in series [14], 12.5%; in series [34] it was 437%; in series [16], 7.4%. Moreover, the fraction unbound in [18] was 0.03; in series [22], 0.006; in series [30] it was 0.047. The molecule also gave a partition coefficient in series [33] of 0.00023.
